Test results reported in ChEMBL document CHEMBL3091284, “Hygrocins C-G, cytotoxic naphthoquinone ansamycins from gdmAI-disrupted Streptomyces sp. LZ35” (J Nat Prod, 2013).
The source made the active and inactive calls. No cut-off for these calls is given here.

Key:
Format in all cases: functional, cell-based
Homo sapiens = organism: Homo sapiens; assay: Cytotoxicity against human MDA-MB-431 cells assessed as growth inhibition up to 10 uM by MTT assay
Method in brief: (§1)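 MTT viability/proliferation assay on human cancer lines (breast MDA-MB-431, prostate PC3, alveolar basal epithelial A549, colorectal SW620, hepatocellular HepG2). Compounds tested up to a maximum of 10 μM, with activity judged relative to control and IC50 derived. Cisplatin at 5 μg/mL served as positive control.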

SW-620 = assay: Cytotoxicity against human SW620 cells assessed as growth inhibition up to 10 uM by MTT assay; method in brief: as §1
PC-3 [1] = assay: Cytotoxicity against human PC3 cells assessed as growth inhibition up to 10 uM by MTT assay; method in brief: as §1
A549 = assay: Cytotoxicity against human A549 cells assessed as growth inhibition up to 10 uM by MTT assay; method in brief: as §1
HepG2 = assay: Cytotoxicity against human HepG2 cells assessed as growth inhibition up to 10 uM by MTT assay; method in brief: as §1
[2] = Cytotoxicity against human MDA-MB-431 cells by MTT assay; method in brief: as §1
PC-3 [3] = assay: Cytotoxicity against human PC3 cells by MTT assay; method in brief: as §1

SMILES: CCC1/C=C/[C@H](O)[C@H](C)OC(=O)[C@@]2(C)C=CC(=O)NC3=C2C(=O)c2c(cc(C)c(O)c2C(=O)CC1)C3=O (stereo partly specified)
- growth inhibition (GI) (Homo sapiens): inactive
- growth inhibition (GI) (SW-620): inactive
- growth inhibition (GI) (PC-3 [1]): inactive
- growth inhibition (GI) (A549): inactive
- growth inhibition (GI) (HepG2): inactive

SMILES: CC[C@@H]1/C=C/[C@H](O)[C@H](C)OC(=O)/C(C)=C/[C@@H]2C(=O)NC3=CC(=O)c4c(cc(C)c(O)c4C(=O)CC1)[C@@]32O
- growth inhibition (GI) (Homo sapiens): inactive
- growth inhibition (GI) (SW-620): inactive
- growth inhibition (GI) (PC-3 [1]): inactive
- growth inhibition (GI) (A549): inactive
- growth inhibition (GI) (HepG2): inactive

SMILES: CCC1/C=C/[C@H](C(C)O)OC(=O)[C@@]2(C)C=CC(=O)NC3=C2C(=O)c2c(cc(C)c(O)c2C(=O)CC1)C3=O (stereo partly specified)
- growth inhibition (GI) (Homo sapiens): inactive
- growth inhibition (GI) (SW-620): inactive
- growth inhibition (GI) (PC-3 [1]): inactive
- growth inhibition (GI) (A549): inactive
- growth inhibition (GI) (HepG2): inactive

SMILES: CC[C@@H]1/C=C/[C@H](O)[C@H](C)OC(=O)/C(C)=C\[C@H]2C(=O)NC3=CC(=O)c4c(cc(C)c(O)c4C(=O)CC1)[C@@]32O
- IC50 [2]: 0.5 µM
- IC50 (PC-3 [3]): 1.9 µM

SMILES: CC[C@@H]1/C=C/[C@H](C(C)O)OC(=O)/C(C)=C\[C@H]2C(=O)NC3=CC(=O)c4c(cc(C)c(O)c4C(=O)CC1)[C@@]32O (stereo partly specified)
- IC50 [2]: 3.3 µM
- IC50 (PC-3 [3]): 4.5 µM

SMILES: CC[C@@H]1/C=C/[C@H](O)[C@H](C)OC(=O)/C(C)=C\[C@@H]2C(=O)NC3=CC(=O)c4c(cc(C)c(O)c4C(=O)CC1)[C@@]32O
- IC50 [2]: 3 µM
- IC50 (PC-3 [3]): 5 µM
